Measurements from ChEMBL document CHEMBL5608261, “Pharmacophore Establishment and Optimization of Saturated 1,6-Naphthyridine-Fused Quinazolinones that Inhibit Meningoencephalitis-Causing Naegleria fowleri” (J Med Chem, 2024).
Values after ≈ are worked out from the molar mass of the structure shown.

What was measured:
Naegleria fowleri [1] = assay: Anti-ameobic activity against Naegleria fowleri TY (ATCC 30107) trophozoites assessed as inhibition of amoeba growth incubated for 48 hrs by CellTiter-Glo assay; format: functional, organism-based
Outline: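 TY strain (ATCC 30107) trophozoites, seeded at 1 × 10^4 cells/mL, were exposed 48 h (37 °C, 5% CO2) to vehicle or compound, with concentrations initially 20 to 0.375 μM. CellTiter-Glo luminescence gave % growth inhibition versus controls. EC50 was fit from triplicate runs (n = 3, ± SEM).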

[2] = Metabolic stability in CD-1 mouse liver microsomes assessed as half-life incubated for 60 mins by LC-MS/MS analysis; format: ADME, Microsome; conditions: 1 h
Outline: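 Half-life measured in CD-1 mouse liver microsomes with NADPH over a 60 min exposure.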

Naegleria fowleri [3] = assay: Anti-ameobic activity against Naegleria fowleri Nf69 (ATCC 30215) trophozoites assessed as inhibition of amoeba growth incubated for 48 hrs by CellTiter-Glo assay; format: functional, organism-based
Outline: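 Axenic Nf69 trophozoites were seeded at 1 × 10^4 cells/mL in Nelson's complete medium with 10% heat-inactivated FBS. Compound was added at 20 to 0.375 μM (lower ranges for very potent compounds), with vehicle controls, for 48 h at 37 °C and 5% CO2. CellTiter-Glo luminescence gave % growth inhibition versus controls, and triplicate means were fitted to dose–response curves for EC50.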

[4] = Stability in CD-1 mouse plasma assessed as half-life measured upto 120 mins by LC-MS analysis; format: ADME, cell-free; conditions: 2 h
[5] = Protein binding in CD-1 mouse plasma assessed as free fraction incubated for 4 hrs by equilibrium dialysis based LC-MS/MS analysis; format: ADME, cell-free
SH-SY5Y = assay: (§1) Cytotoxicity against human SH-SY5Y cells assessed as reduction in cell viability incubated for 72 hrs by CellTiter-Glo assay; format: toxicity, cell-based; conditions: sh-sy5y, 72 h
Outline: (§2)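 SH-SY5Y cells at 2000 per well attached overnight at 37 °C. Compound from 20 mM DMSO stocks was added in triplicate as a dose series starting at 20 μM, with doxorubicin as positive control.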

[6] = Metabolic stability in human liver microsomes assessed as half-life; format: ADME, Microsome
[7] = Kinetic solubility of compound at pH 7.4 incubated for 24 hrs by HPLC analysis; format: physicochemical; conditions: buffer; for solubility kinetic at 24 h: pH 7.4, read-out: Kinetic_solubility; for Kinetic_solubility: pH 7.4, 24 h
[8] = Selectivity index, ratio of CC50 for cytotoxicity against human SH-SY5Y cells to EC50 for anti-amoebic activity against Naegleria fowleri Nf69 (ATCC 30215) assessed as inhibition of amoeba growth; format: toxicity, cell-based; conditions: for selectivity ratio: SH-SY5Y cells, read-out: Ratio CC50/EC50
[9] = Protein binding in CD-1 mouse plasma incubated for 4 hrs by equilibrium dialysis based LC-MS/MS analysis; format: ADME, cell-free; conditions: CD-1, mouse, read-out: PPB (converted)
[10] = as §1; format: toxicity, cell-based; conditions: SH-SY5Y cells; outline: as §2
Naegleria fowleri [11] = assay: Anti-ameobic activity against Naegleria fowleri Nf69 (ATCC 30215) trophozoites infected in female CD-1 mouse model assessed as survival rate at 5 mg/kg, ip pre-infected for 48 hrs from day 0 followed by once daily compound administration from day 2 to day 6 and measured on day 14 post-infection relative to control; format: functional; conditions: 312 h, time 13 day
Outline: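 Female CD-1 mice (n = 6/group) were infected intranasally with Nf69 trophozoites on day 0. After a 48 h establishment period, they received IP dosing at 5 mg/kg once daily for 5 days, alongside a vehicle-only infected control group. Survival was followed for 14 days with Kaplan–Meier analysis. Survivor brain tissue was cultured for amoeba, and survival counted only mice whose brains were free of amoeba.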

[12] = Naegleria fowleri, Nf69 (ATCC 30215), 48 h

Row | SMILES | t1/2 [2] | EC50 (Naegleria fowleri [3]) | CC50 (SH-SY5Y) | solubility kinetic at 24 h [7] | EC50 (Naegleria fowleri [3]; [12]) | selectivity ratio [8] | also measured
1 | COc1cc2nc3n(c(=O)c2cc1Cl)CC[C@@H]1[C@@H]3CCCN1CC1COC1 | 75.6 min | 490 nM | > 20 µM | 29.1 µM (≈ 11.3 µg/mL) | – | – | EC50 (Naegleria fowleri [1]): 470 nM; t1/2 [4]: > 289 min; fraction unbound at 4 h [5]: 0.26; t1/2 [6]: 80.3 min; Ratio CC50/EC50 [8]: > 40.8; fraction unbound at 4 h [9]: 0.26
2 | CN1CCC[C@@H]2c3nc4cc(Cl)c(Cl)cc4c(=O)n3CC[C@H]21 | 6.1 min | 86 nM | 7.8 µM | – | – | – | Kinetic_solubility ([7]; 24 h): 98.2 µM; Ratio CC50/EC50 [8]: 90.7
3 | CN1CCC[C@@H]2c3nc4ccc(Cl)cc4c(=O)n3CC[C@H]21 | 11.5 min | 280 nM | > 20 µM | – | – | – | Kinetic_solubility ([7]; 24 h): 129 µM; Ratio CC50/EC50 [8]: > 71.4
4 | CN1CCC[C@@H]2c3nc4ccc(C(F)(F)F)cc4c(=O)n3CC[C@H]21 | 10.9 min | 250 nM | – | – | – | – | Kinetic_solubility ([7]; 24 h): 109 µM; Ratio CC50/EC50 [8]: > 80
5 | COc1cc2nc3n(c(=O)c2cc1Cl)CC[C@H]1[C@H]3CCCN1CC(C)C | – | – | 1 µM | 2.6 µM (≈ 0.977 µg/mL) | 27 nM | 38 | –
6 | O=c1c2cc(Cl)c(Cl)cc2nc2n1CC[C@@H]1[C@@H]2CCCN1CC1COC1 (racemic) | 109 min | – | > 20 µM | – | 6 nM | > 33000 | Kinetic_solubility [7]: 40 µM
7 | COc1cc2nc3n(c(=O)c2cc1Cl)CC[C@@H]1[C@@H]3CCCN1CC1COC1 (racemic) | > 145 min | 29 nM | 5 µM | – | – | – | Kinetic_solubility ([7]; 24 h): 198 µM; Ratio CC50/EC50 [8]: 172
8 | CC(C)OCCN1CCC[C@@H]2c3nc4cc(Cl)c(Cl)cc4c(=O)n3CC[C@H]21 (racemic) | 9.8 min | – | > 20 µM | – | 0.4 nM | – | –
9 | COc1cc2nc3n(c(=O)c2cc1Cl)CC[C@@H]1[C@@H]3CCCN1CCOC(C)C (racemic) | 3.1 min | – | 2.5 µM | 65.7 µM (≈ 26.7 µg/mL) | 110 nM | 22.7 | –
10 | O=c1c2cc(Cl)c(Cl)cc2nc2n1CC[C@@H]1[C@@H]2CCCN1CC1CCOCC1 (racemic) | 67.2 min | – | > 20 µM | – | 7 nM | – | –
11 | COc1cc2nc3n(c(=O)c2cc1C#N)CC[C@@H]1[C@@H]3CCCN1CC1COC1 (racemic) | 104.6 min | – | > 20 µM | 136 µM (≈ 51.7 µg/mL) | 120 nM | > 167 | –
12 | CN1CCC[C@@H]2c3nc4cc(Cl)c(Cl)cc4c(=O)n3CC[C@H]21 (racemic) | – | 200 nM | – | 138 µM (≈ 46.7 µg/mL) | – | > 100 | CC50 at 72 h [10]: > 20 µM
13 | CN1CCC[C@@H]2c3nc4ccc(Cl)cc4c(=O)n3CC[C@H]21 (racemic) | 18.5 min | 1000 nM | – | 187 µM (≈ 56.8 µg/mL) | – | – | CC50 at 72 h [10]: > 20 µM; Ratio CC50/EC50 [8]: > 20
14 | CN1CCC[C@@H]2c3nc4ccc(C(F)(F)F)cc4c(=O)n3CC[C@H]21 (racemic) | 21.2 min | 1100 nM | – | 159 µM (≈ 53.6 µg/mL) | – | – | CC50 at 72 h [10]: > 20 µM; Ratio CC50/EC50 [8]: > 18.2
15 | COc1cc2nc3n(c(=O)c2cc1Cl)CC[C@@H]1[C@@H]3CCCN1CCN1CCCC1 (racemic) | > 145 min | – | > 20 µM | 172 µM (≈ 71.7 µg/mL) | 740 nM | > 27 | –
16 | O=c1c2cc(Cl)c(Cl)cc2nc2n1CC[C@@H]1[C@@H]2CCCN1CCO (racemic) | 83.1 min | – | > 20 µM | – | 20 nM | – | Kinetic_solubility [7]: < 10 µM
17 | COc1cc2nc3n(c(=O)c2cc1Cl)CC[C@@H]1[C@@H]3CCCN1CC1CCC1 (racemic) | 3.8 min | – | 0.64 µM | 4.6 µM (≈ 1.78 µg/mL) | 15 nM | 42.7 | –
18 | O=c1c2cc(Cl)c(Cl)cc2nc2n1CC[C@@H]1[C@@H]2CCCN1CC1CC1 (racemic) | 18.3 min | – | 4.8 µM | – | 2 nM | 2400 | –
19 | COc1cc2nc3n(c(=O)c2cc1Cl)CC[C@@H]1[C@@H]3CCCN1CCN1CCOCC1 (racemic) | 29.8 min | – | > 20 µM | 43.1 µM (≈ 18.7 µg/mL) | 520 nM | > 38.5 | –
20 | COc1cc2nc3n(c(=O)c2cc1Cl)CC[C@@H]1[C@@H]3CCCN1CC1CC1 (racemic) | 12.6 min | – | 1 µM | 76.1 µM (≈ 28.5 µg/mL) | 23 nM | 43.5 | –
21 | O=c1c2cc(Cl)c(Cl)cc2nc2n1CC[C@@H]1[C@@H]2CCCN1Cc1cccnc1 (racemic) | 21.9 min | – | > 20 µM | – | 0.2 nM | – | –
22 | COCCN1CCC[C@@H]2c3nc4cc(Cl)c(Cl)cc4c(=O)n3CC[C@H]21 (racemic) | 17 min | – | 10 µM | – | 23 nM | 435 | –
23 | COc1cc2nc3n(c(=O)c2cc1Cl)CC[C@@H]1[C@@H]3CCCN1Cc1cccnc1 (racemic) | – | – | > 20 µM | 3.8 µM (≈ 1.56 µg/mL) | 120 nM | > 167 | –
24 | O=c1c2cc(Cl)c(Cl)cc2nc2n1CC[C@@H]1[C@@H]2CCCN1CCN1CCOCC1 (racemic) | 75.2 min | – | > 20 µM | – | 11 nM | – | Kinetic_solubility [7]: 206 µM
25 | C[C@@H]1[C@H](O)[C@@H](C)/C=C/C=C/C=C/C=C/C=C/C=C/C=C/[C@H](O[C@@H]2O[C@H](C)[C@@H](O)[C@H](N)[C@@H]2O)C[C@@H]2O[C@](O)(C[C@@H](O)C[C@@H](O)[C@H](O)CC[C@@H](O)C[C@@H](O)CC(=O)O[C@H]1C)C[C@H](O)[C@H]2C(=O)O [AMPHOTERICIN B] | – | – | – | – | – | – | survival at 5 mg/kg (Naegleria fowleri [11]): 17%
